Assay results from ChEMBL document CHEMBL4184148 (Bioorg Med Chem Lett, 2017).

Legend:
[1] = molecular target: Serine/threonine-protein kinase MARK1 (Homo sapiens) (UniProt Q9P0L2); experiment: Binding affinity to wild-type human partial length MARK1 (Q30 to T341 residues) expressed in Escherichia coli BL21 at 1 uM by Kinomescan method relative to control
[2] = molecular target: Epidermal growth factor receptor (Homo sapiens) (UniProt P00533); experiment: Binding affinity to human partial length EGFR S752-I759del mutant expressed in Escherichia coli BL21 at 1 uM by Kinomescan method relative to control
[3] = molecular target: Dual serine/threonine and tyrosine protein kinase (Homo sapiens) (UniProt Q6XUX3); experiment: Binding affinity to wild-type human full length RIPK5 (M1 to T929 residues) expressed in HEK293 cells at 1 uM by Kinomescan method relative to control; type: cell-based
[4] = molecular target: TRAF2 and NCK-interacting protein kinase (Homo sapiens) (UniProt Q9UKE5); experiment: Binding affinity to wild-type human partial length TNIK (D4 to K311 residues) expressed in Escherichia coli BL21 at 1 uM by Kinomescan method relative to control
[5] = molecular target: Mitogen-activated protein kinase kinase kinase 5 (Homo sapiens) (UniProt Q99683); experiment: Binding affinity to wild-type human partial length ASK1 (E648 to S964 residues) expressed in Escherichia coli BL21 at 1 uM by Kinomescan method relative to control
Outline: (§1)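 Kinome-wide competition binding panel run by an outside provider, with each compound tested at a single concentration. Activity is read against the kinase panel.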

[6] = molecular target: Serine/threonine-protein kinase PAK 6 (Homo sapiens) (UniProt Q9NQU5); experiment: Binding affinity to wild-type human partial length PAK6 (N298 to C681 residues) expressed in Escherichia coli BL21 at 1 uM by Kinomescan method relative to control
[7] = molecular target: Serine/threonine-protein kinase ULK1 (Homo sapiens) (UniProt O75385); experiment: Binding affinity to wild-type human partial length ULK1 (M1 to T309 residues) expressed in HEK293 cells at 1 uM by Kinomescan method relative to control; type: cell-based
[8] = molecular target: Mitogen-activated protein kinase kinase kinase kinase 4 (Homo sapiens) (UniProt O95819); experiment: Binding affinity to wild-type human partial length MAP4K4 (M1 to R310 residues) expressed in Escherichia coli BL21 at 1 uM by Kinomescan method relative to control
[9] = molecular target: Serine/threonine-protein kinase TAO2 (Homo sapiens) (UniProt Q9UL54); experiment: Binding affinity to wild-type human partial length TAOK2 (M1 to A320 residues) expressed in HEK293 cells at 1 uM by Kinomescan method relative to control; type: cell-based
[10] = molecular target: Mitogen-activated protein kinase kinase kinase 12 (DLK) (Homo sapiens) (UniProt Q12852); experiment: Binding affinity to wild-type human full length DLK (M1 to P859 residues) expressed in HEK293 cells at 1 uM by Kinomescan method relative to control
[11] = molecular target: Calcium-dependent protein kinase 1 (Plasmodium falciparum) (UniProt P62344); experiment: Binding affinity to wild-type Plasmodium falciparum full length CDPK1 (M1 to S524 residues) expressed in HEK293 cells at 1 uM by Kinomescan method relative to control; type: cell-based
[12] = molecular target: Serine/threonine-protein kinase Nek10 (Homo sapiens) (UniProt Q6ZWH5); experiment: Binding affinity to wild-type human partial length NEK10 (L488 to R809 residues) expressed in HEK293 cells at 1 uM by Kinomescan method relative to control; type: cell-based
[13] = molecular target: Ribosomal protein S6 kinase alpha-6 (Homo sapiens) (UniProt Q9UK32); experiment: Binding affinity to wild-type human partial length C-terminal RSK4 kinase domain 2 (I401 to Y711 residues) expressed in Escherichia coli BL21 at 1 uM by Kinomescan method relative to control
[14] = molecular target: Mitogen-activated protein kinase kinase kinase 15 (Homo sapiens) (UniProt Q6ZN16); experiment: Binding affinity to wild-type human partial length MAP3K15 (T625 to L932 residues) expressed in HEK293 cells at 1 uM by Kinomescan method relative to control; type: cell-based
[15] = molecular target: Mitogen-activated protein kinase 9 (Homo sapiens) (UniProt P45984); experiment: Binding affinity to wild-type human full length JNK2 (M1 to Q382 residues) expressed in HEK293 cells at 1 uM by Kinomescan method relative to control; type: cell-based
Outline: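 Run as one kinome-wide competition binding panel with each compound at a single fixed concentration. Results were plotted as a kinome-wide selectivity map.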

[16] = molecular target: Transient receptor potential cation channel subfamily M member 6 (Homo sapiens) (UniProt Q9BX84); experiment: Binding affinity to wild-type human partial length TRPM6 (Q1723 to I1998 residues) expressed in HEK293 cells at 1 uM by Kinomescan method relative to control; type: cell-based
[17] = molecular target: Bromodomain-containing protein 4 (Homo sapiens, UniProt O60885); experiment: Inhibition of BRD4 (unknown origin) by AlphaScreen assay
[18] = system: Phosphatidylinositol 4,5-bisphosphate 3-kinase catalytic subunit alpha isoform (Homo sapiens), P42336 [H1047L]; experiment: Binding affinity to human partial length PIK3CA H1047L mutant (R108 to N1068 residues) expressed in HEK293 cells at 1 uM by Kinomescan method relative to control; type: cell-based
[19] = molecular target: Proto-oncogene tyrosine-protein kinase receptor Ret (Homo sapiens) (UniProt P07949); experiment: Binding affinity to wild-type human partial length RET (E713 to D1014 residues) expressed in Escherichia coli BL21 at 1 uM by Kinomescan method relative to control
[20] = molecular target: Serine/threonine-protein kinase PAK 4 (Homo sapiens) (UniProt O96013); experiment: Binding affinity to wild-type human partial length PAK4 (Q144 to R438 residues) expressed in Escherichia coli BL21 at 1 uM by Kinomescan method relative to control
[21] = molecular target: Myosin light chain kinase family member 4 (Homo sapiens) (UniProt Q86YV6); experiment: Binding affinity to wild-type human partial length MYLK4 (V79 to S380 residues) expressed in Escherichia coli BL21 at 1 uM by Kinomescan method relative to control
[22] = molecular target: RAC-beta serine/threonine-protein kinase (Homo sapiens) (UniProt P31751); experiment: Binding affinity to wild-type human partial length AKT2 expressed in Escherichia coli BL21 at 1 uM by Kinomescan method relative to control; outline: as §1
[23] = molecular target: Casein kinase I isoform gamma-1 (Homo sapiens) (UniProt Q9HCP0); experiment: Binding affinity to wild-type human partial length CSNK1G1 (T15 to S353 residues) expressed in Escherichia coli BL21 at 1 uM by Kinomescan method relative to control
[24] = molecular target: Ephrin type-B receptor 6 (Homo sapiens) (UniProt O15197); experiment: Binding affinity to wild-type human partial length EPHB6 (Q634 to P948 residues) expressed in HEK293 cells at 1 uM by Kinomescan method relative to control; type: cell-based
[25] = molecular target: Serine/threonine-protein kinase BRSK2 (Homo sapiens) (UniProt Q8IWQ3); experiment: Binding affinity to wild-type human full length BRSK2 (M1 to L674 residues) expressed in Escherichia coli BL21 at 1 uM by Kinomescan method relative to control
Serine/threonine-protein kinase BRSK2 (Homo sapiens), sequence (Q8IWQ3 whole entry, the tested form may be a part): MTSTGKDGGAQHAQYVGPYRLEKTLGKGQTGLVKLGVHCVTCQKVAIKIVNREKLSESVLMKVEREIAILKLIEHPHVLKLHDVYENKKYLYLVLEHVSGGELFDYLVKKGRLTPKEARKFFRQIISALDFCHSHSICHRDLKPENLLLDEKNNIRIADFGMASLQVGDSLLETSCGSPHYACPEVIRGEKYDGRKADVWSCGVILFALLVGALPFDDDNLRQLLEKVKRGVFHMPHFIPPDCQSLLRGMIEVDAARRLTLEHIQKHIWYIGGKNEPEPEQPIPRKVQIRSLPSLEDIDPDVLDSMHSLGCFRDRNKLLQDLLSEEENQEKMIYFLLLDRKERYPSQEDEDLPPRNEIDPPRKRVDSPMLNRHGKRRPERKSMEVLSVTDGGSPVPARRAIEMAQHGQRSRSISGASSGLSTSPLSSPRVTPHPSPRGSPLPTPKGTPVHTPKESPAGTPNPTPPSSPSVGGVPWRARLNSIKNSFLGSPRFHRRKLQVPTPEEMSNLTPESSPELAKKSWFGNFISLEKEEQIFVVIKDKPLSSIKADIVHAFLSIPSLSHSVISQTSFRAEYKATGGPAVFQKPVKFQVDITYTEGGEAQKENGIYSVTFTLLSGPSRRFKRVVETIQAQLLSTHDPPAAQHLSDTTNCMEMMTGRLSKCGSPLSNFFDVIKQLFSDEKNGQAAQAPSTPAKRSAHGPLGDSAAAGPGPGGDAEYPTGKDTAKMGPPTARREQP

Mitogen-activated protein kinase kinase kinase kinase 4 (Homo sapiens), sequence (O95819 2-1239 limits assumed): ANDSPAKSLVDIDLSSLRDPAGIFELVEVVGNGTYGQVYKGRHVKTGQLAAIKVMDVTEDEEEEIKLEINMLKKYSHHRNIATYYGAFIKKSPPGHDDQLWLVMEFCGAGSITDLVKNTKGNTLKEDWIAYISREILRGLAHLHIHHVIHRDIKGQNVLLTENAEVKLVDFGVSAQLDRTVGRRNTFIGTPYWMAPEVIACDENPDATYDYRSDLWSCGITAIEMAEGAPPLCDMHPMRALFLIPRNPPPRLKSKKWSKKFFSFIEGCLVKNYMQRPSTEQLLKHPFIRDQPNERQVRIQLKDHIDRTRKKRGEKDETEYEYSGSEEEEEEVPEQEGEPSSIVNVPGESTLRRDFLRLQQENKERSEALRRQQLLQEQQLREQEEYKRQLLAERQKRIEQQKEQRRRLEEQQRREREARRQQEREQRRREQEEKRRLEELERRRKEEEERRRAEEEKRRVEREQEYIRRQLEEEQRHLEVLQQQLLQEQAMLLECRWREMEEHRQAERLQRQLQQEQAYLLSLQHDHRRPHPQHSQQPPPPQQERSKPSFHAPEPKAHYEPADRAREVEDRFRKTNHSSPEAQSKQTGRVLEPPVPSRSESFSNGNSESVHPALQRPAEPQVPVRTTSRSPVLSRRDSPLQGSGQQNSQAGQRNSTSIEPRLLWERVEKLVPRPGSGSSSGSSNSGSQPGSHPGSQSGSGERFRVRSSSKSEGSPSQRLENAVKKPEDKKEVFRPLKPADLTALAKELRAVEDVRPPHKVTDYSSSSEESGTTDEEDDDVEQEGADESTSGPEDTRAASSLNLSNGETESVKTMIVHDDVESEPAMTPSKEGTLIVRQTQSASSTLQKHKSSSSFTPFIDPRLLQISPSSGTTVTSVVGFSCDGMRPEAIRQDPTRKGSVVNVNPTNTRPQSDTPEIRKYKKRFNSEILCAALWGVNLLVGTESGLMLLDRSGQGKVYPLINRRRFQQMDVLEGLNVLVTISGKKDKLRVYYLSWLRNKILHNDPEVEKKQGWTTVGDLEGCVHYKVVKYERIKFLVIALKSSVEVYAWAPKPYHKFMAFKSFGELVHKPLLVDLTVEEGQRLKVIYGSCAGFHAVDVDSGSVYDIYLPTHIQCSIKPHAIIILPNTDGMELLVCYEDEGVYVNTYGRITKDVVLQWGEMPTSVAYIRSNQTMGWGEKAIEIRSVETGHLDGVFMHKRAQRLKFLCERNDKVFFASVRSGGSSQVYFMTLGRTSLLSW
Serine/threonine-protein kinase PAK 6 (Homo sapiens), sequence (Q9NQU5 whole entry, looked up, the tested form may be a part): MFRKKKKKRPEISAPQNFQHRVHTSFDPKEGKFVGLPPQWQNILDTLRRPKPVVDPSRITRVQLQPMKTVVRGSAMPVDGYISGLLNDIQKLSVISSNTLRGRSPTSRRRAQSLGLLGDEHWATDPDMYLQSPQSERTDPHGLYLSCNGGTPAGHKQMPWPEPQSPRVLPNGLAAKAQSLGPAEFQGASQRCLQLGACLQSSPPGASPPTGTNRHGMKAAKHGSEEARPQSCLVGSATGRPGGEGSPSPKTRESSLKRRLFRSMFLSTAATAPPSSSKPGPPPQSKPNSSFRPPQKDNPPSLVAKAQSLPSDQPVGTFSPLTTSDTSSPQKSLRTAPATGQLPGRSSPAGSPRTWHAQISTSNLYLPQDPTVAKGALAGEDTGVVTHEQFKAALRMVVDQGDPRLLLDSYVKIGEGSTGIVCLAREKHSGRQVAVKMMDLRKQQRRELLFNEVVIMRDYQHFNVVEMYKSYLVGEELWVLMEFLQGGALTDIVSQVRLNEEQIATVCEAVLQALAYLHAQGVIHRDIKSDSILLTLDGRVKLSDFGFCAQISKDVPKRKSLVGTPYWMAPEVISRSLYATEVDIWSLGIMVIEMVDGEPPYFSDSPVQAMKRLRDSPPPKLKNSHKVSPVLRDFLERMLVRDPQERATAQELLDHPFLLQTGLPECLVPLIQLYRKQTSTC
Transient receptor potential cation channel subfamily M member 6 (Homo sapiens), sequence (Q9BX84 whole entry, the tested form may be a part): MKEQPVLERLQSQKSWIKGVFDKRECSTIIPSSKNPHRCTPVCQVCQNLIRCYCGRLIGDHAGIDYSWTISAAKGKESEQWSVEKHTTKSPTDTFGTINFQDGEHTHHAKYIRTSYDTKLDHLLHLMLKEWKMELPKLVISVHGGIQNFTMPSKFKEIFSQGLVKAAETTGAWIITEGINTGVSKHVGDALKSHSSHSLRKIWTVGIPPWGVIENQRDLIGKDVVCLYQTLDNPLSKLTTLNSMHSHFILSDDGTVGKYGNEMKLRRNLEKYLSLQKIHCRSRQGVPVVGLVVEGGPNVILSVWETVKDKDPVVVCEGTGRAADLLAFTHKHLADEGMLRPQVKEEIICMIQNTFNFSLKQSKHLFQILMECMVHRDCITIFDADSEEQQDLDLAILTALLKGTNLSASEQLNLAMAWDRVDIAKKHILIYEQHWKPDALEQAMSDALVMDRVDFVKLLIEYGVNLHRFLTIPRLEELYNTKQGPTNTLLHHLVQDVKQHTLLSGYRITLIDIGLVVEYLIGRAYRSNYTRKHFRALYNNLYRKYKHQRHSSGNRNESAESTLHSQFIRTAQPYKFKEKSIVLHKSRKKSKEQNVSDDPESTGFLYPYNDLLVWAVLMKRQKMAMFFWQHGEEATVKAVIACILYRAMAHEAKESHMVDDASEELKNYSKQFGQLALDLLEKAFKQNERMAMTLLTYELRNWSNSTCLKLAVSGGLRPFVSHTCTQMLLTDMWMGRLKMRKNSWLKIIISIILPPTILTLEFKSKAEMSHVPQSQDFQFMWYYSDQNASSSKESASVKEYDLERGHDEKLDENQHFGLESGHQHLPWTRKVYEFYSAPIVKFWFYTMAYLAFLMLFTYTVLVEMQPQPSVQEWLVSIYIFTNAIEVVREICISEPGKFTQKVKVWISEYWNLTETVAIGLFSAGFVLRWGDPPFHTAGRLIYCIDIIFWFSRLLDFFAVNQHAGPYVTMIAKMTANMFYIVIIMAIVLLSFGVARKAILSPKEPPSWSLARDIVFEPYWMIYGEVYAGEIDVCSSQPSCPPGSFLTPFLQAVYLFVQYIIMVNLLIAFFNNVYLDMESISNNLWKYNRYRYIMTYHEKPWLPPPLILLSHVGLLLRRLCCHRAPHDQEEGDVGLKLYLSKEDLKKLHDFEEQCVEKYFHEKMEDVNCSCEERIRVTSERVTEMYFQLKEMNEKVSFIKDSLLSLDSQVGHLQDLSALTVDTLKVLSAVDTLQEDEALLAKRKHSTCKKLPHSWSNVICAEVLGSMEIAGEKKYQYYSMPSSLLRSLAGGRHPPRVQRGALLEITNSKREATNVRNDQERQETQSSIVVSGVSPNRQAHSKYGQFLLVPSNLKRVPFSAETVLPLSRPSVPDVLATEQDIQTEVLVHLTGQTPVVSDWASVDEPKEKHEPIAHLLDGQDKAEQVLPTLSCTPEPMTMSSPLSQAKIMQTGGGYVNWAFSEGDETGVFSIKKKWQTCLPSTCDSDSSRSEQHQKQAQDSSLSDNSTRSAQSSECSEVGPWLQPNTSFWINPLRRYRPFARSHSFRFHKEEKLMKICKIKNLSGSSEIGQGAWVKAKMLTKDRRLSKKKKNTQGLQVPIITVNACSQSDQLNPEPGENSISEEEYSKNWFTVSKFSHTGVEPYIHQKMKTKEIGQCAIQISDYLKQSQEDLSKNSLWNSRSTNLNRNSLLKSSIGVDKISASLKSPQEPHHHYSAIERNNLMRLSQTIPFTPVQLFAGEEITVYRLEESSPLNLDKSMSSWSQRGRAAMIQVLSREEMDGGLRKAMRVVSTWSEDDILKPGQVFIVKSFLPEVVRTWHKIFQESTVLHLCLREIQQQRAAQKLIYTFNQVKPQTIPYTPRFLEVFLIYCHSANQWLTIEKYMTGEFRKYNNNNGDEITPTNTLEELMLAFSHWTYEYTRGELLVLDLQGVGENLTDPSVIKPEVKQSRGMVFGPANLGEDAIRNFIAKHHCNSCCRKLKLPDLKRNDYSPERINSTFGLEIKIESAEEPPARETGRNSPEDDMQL
Myosin light chain kinase family member 4 (Homo sapiens), sequence (Q86YV6 whole entry, the tested form may be a part): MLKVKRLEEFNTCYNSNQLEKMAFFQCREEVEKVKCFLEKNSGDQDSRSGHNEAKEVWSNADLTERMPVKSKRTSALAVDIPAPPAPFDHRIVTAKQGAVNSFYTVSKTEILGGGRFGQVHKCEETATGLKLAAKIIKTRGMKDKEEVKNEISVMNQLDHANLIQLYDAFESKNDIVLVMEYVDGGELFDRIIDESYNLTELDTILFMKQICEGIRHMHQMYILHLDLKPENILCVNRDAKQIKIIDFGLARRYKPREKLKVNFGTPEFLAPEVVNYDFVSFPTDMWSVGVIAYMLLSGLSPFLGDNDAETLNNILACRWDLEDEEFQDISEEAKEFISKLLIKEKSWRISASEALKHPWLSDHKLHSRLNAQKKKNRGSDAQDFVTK

| SMILES | Activity [1] [%] | Activity [2] [%] | Activity [3] [%] | Activity [4] [%] | Activity [5] [%] | Activity [6] [%] | Activity [7] [%] | Activity [8] [%] | Activity [9] [%] | Activity [10] [%] | Activity [11] [%] | Activity [12] [%] | Activity [13] [%] | Activity [14] [%] | Activity [15] [%] | Activity [16] [%] | IC50 [17] [µM] | Activity [18] [%] | Activity [19] [%] | Activity [20] [%] | also measured |
| --- | --- | --- | --- | --- | --- | --- | --- | --- | --- | --- | --- | --- | --- | --- | --- | --- | --- | --- | --- | --- | --- |
| CCC(=O)Nc1ccc(C(=O)Nc2ccc(Nc3ncc4c(n3)N(C)c3ccc(C)cc3C(=O)N4C)cc2)cc1 | 85 | 90 | 68 | 100 | 99 | 94 | 91 | 95 | 100 | 98 | 74 | 85 | 100 | 62 | 91 | 100 | 34 | 70 | 88 | 98 | Activity [21]: 100%; Activity [22]: 100%; Activity [23]: 100%; Activity [24]: 77%; Activity [25]: 88% |
| C=CC(=O)Nc1ccc(C(=O)Nc2ccc(Nc3ncc4c(n3)N(C)c3ccc(C)cc3C(=O)N4C)cc2)cc1 | 84 | 96 | 96 | 100 | 100 | 91 | 79 | 98 | 83 | 100 | 100 | 85 | 100 | 100 | 92 | 96 | 37 | 63 | 86 | 97 | Activity [21]: 100%; Activity [22]: 95%; Activity [23]: 100%; Activity [24]: 96%; Activity [25]: 98% |
